The results in this text go back to ChEMBL document CHEMBL3603823, “Ethylenedioxy homologs of N-methyl-(3,4-methylenedioxyphenyl)-2-aminopropane (MDMA) and its corresponding cathinone analog methylenedioxymethcathinone: Interactions with transporters for serotonin, dopamine, and norepinephrine” (Bioorg Med Chem, 2015).

Structures are written as SMILES.

Holding throughout (assay type): subcellular
The target of assay [1] is Sodium-dependent serotonin transporter (Rattus norvegicus, UniProt P31652). Description: Binding affinity to SERT in Sprague-Dawley rat brain synaptosomes assessed as induction of [3H]5-HT release by liquid scintillation counting method. Put shortly:
(§1)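 Rat synaptosomes with 1 μM reserpine in all buffers; SERT and NET from whole brain minus caudate and cerebellum (900 μg/mL protein), DAT from caudate (90 μg/mL). Preloaded 1 h in Krebs-phosphate buffer with 5 nM [3H]5-HT (SERT) or 9 nM [3H]MPP+ (NET, DAT), with unlabeled blockers of competing transporters. Eight-point curves, 10–10,000 nM, triplicate, 3 occasions. Filtration, scintillation counting; EC50 by non-linear regression.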

Assay [2] has as its target Sodium-dependent dopamine transporter (Rattus norvegicus, UniProt P23977). Description: Binding affinity to DAT in Sprague-Dawley rat brain synaptosomes assessed as induction of [3H]MPP+ release by liquid scintillation counting method. Put shortly:
as §1

A short description of assay [3]: Binding affinity to NET in Sprague-Dawley rat brain synaptosomes assessed as induction of [3H]MPP+ release by liquid scintillation counting method. Put shortly: as §1
The target of assay [4] is Sodium-dependent serotonin transporter (Rattus norvegicus) (UniProt P31652). Description: Binding affinity to SERT in Sprague-Dawley rat brain synaptosomes assessed as induction of [3H]5-HT release by liquid scintillation counting method relative to control. Put shortly: (§2)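 Release measured in rat synaptosomes preloaded 1 h with 5 nM [3H]5-HT (SERT) or 9 nM [3H]MPP+ (NET, DAT), with reserpine and unlabeled blockers; test drug 10–10,000 nM. Efficacy is % of maximal release, defined as release by tyramine: 100 μM for SERT, 10 μM for DAT and NET. Filtration and scintillation counting; n = 3–4 experiments in triplicate.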
Chain of Sodium-dependent serotonin transporter (Rattus norvegicus) (P31652 whole entry): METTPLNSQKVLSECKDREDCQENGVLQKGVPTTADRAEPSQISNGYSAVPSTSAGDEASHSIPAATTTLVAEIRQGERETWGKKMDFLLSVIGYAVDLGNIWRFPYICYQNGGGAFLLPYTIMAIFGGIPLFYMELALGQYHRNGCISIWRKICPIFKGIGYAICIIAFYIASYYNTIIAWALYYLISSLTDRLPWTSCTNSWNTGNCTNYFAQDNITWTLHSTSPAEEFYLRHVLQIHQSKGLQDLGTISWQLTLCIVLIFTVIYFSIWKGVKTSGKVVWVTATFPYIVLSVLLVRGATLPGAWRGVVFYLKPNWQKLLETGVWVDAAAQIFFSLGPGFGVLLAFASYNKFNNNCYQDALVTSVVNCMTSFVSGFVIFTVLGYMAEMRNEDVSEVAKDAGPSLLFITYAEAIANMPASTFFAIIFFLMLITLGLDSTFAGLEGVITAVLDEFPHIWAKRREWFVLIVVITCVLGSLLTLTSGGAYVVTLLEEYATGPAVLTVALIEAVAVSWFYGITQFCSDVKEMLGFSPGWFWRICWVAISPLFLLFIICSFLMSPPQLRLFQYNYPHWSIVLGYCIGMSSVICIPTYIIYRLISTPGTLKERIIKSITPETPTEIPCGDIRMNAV

The target in assay [5] is Sodium-dependent dopamine transporter (Rattus norvegicus) (UniProt P23977). Description: Binding affinity to DAT in Sprague-Dawley rat brain synaptosomes assessed as induction of [3H]MPP+ release by liquid scintillation counting method relative to control. Put shortly:
as §2

The species entered for assay [6] is Rattus norvegicus. Description: Binding affinity to NET in Sprague-Dawley rat brain synaptosomes assessed as induction of [3H]MPP+ release by liquid scintillation counting method relative to control. Put shortly:
as §2

The species named for assay [7] is Rattus norvegicus. Description: Selectivity index, ratio of EC50 for DAT in Sprague-Dawley rat brain synaptosomes to EC50 for SERT in Sprague-Dawley rat brain synaptosomes.
For assay [8], the species on record is Rattus norvegicus. Description: Selectivity index, ratio of EC50 for NET in Sprague-Dawley rat brain synaptosomes to EC50 for SERT in Sprague-Dawley rat brain synaptosomes.

Chain of Sodium-dependent serotonin transporter (P31652 whole entry): as above
Chain of Sodium-dependent dopamine transporter (Rattus norvegicus) (P23977 whole entry): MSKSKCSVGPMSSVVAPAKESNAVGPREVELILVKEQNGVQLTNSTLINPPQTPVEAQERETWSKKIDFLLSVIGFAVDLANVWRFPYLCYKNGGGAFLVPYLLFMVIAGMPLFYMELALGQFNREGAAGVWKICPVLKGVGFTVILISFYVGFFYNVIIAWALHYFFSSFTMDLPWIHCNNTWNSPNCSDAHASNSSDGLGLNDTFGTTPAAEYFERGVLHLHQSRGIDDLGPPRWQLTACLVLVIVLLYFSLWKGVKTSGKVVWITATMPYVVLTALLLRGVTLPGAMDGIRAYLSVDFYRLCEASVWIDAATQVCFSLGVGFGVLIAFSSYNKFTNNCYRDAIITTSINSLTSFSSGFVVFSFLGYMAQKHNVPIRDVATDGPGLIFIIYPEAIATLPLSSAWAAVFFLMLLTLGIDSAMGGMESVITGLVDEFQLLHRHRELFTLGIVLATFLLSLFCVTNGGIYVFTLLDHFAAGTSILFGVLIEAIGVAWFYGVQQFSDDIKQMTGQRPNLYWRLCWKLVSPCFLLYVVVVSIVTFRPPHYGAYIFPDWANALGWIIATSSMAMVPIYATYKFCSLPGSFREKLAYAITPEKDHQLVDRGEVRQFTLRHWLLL
Chain of Sodium-dependent dopamine transporter (P23977 whole entry): as above

As for `CN[C@@H](C)Cc1ccc2c(c1)OCCO2`, the EC50 in assay [1] worked out at 91 nM; in assay [2], 276 nM; in assay [3] it was 239 nM. Also, the results for the %max (in assay [4]; in assay [5]; in the assay listed under Rattus norvegicus [6]) were 96%, 103% and 94%, respectively.
For the compound `CN[C@H](C)Cc1ccc2c(c1)OCCO2`, the EC50 in assay [1] worked out at 573 nM; in assay [2] it was 14600 nM; in assay [3], 1950 nM. For the same compound, the %max was 97% in assay [4], 106% in assay [5] and 85% in the assay filed under Rattus norvegicus [6].
For the compound `CNC(C)Cc1ccc2c(c1)OCCO2` (racemic), the EC50 in assay [1] is 117 nM; in assay [2], 597 nM; in assay [3], 325 nM. Further, the values for the %max (in assay [4]; in assay [5]; in the assay filed under Rattus norvegicus [6]) were 102%, 108% and 91%, respectively. In addition, the Ratio EC50 turned out to be 6 in the assay listed under Rattus norvegicus [7] and 3 in the assay listed under Rattus norvegicus [8].
Consider `CNC(C)C(=O)c1ccc2c(c1)OCCO2` (racemic), for which the concentration for a half-maximal effect (EC50) in assay [1] turned out to be 347 nM; in assay [2], 496 nM; in assay [3] it was 327 nM. The %max in assay [4] amounted to 105%; in assay [5], 105%; in the assay filed under Rattus norvegicus [6], 84%.
With `CNC(C)C(=O)c1ccc2c(c1)OCO2` (racemic) [METHYLONE], the EC50 is 242 nM in assay [1], 133 nM in assay [2] and 152 nM in assay [3].
In the case of `CNC(C)Cc1ccc2c(c1)OCO2` (racemic) [MIDOMAFETAMINE], the values for the EC50 in assay [1], in assay [2] and in assay [3] were 61 nM, 75 nM and 72 nM, respectively. For the same compound, the %max in assay [4] was 98%; in assay [5] it was 99%; in the assay listed under Rattus norvegicus [6], 95%.
